Our source for the Ki, LD50 and IC50 values is ChEMBL document CHEMBL1129073, “Metabolically programmed polyamine analogue antidiarrheals” (J Med Chem, 1996).

SMILES strings stand for the structures.

The test system of data set [1] is L1210. As to the kind of experiment: In vitro inhibition of uptake [3H]-spermidine in L1210 (murine leukemia) cells. The class given is functional, cell-based, Mus musculus.
Data set [2] can be described thus: Acute toxicity was assessed after ip administration of a single dose of 325 mg/kg to a group of 5 female CD-1 mice. The class given is organism-based. More on the design: dose 325 mg/kg, route intraperitoneal. The settings on record: CD-1, mouse, in vivo.
Data set [3] is described as follows: Effect of Chronic compound treatment on polyamine homeostasis in mouse kidney (native[N+]) at total dose of 90 mg/kg. Type of data set: ADME, organism-based. Further details: dose 90 mg/kg. The settings on record: in vivo. An outline of the steps: (§1)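 Groups of three female CD-1 mice were dosed at 15 mg/kg/day for 6 days (total 90 mg/kg, 208.3 μmol/kg). Mice were sacrificed 1 day after the final dose. Liver and kidney perchloric acid extracts were dansylated and analysed by HPLC against calibration standards. [N+] equivalents = 2[diamine] + 3[triamine] + 4[tetraamine], in nequiv/g wet weight, ±SD.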

Data set [4] can be described thus: Effect of Chronic compound treatment on polyamine homeostasis in mouse liver (native[N+]) at total dose of 90 mg/kg. The settings on record: in vivo. Type of data set: ADME, organism-based. More on the design: dose 90 mg/kg. The method in brief: as §1
Data set [5] is described as follows: Effect of Chronic compound treatment on polyamine homeostasis in mouse liver(total[N+]) at total dose of 90 mg/kg. The settings on record: in vivo. Further details: dose 90 mg/kg. Type of data set: ADME, organism-based. The method in brief: as §1
The subject of data set [6] is L1210 (Mus musculus). As to the kind of experiment: Growth inhibitory activity of compound on L1210 cells after 96 hours. The settings on record: L1210, 96 h.
Data set [7] concerns L1210. As to the kind of experiment: Ability to competitively inhibit uptake of radiolabeled spermidine in L1210 cells. The class given is functional, cell-based, Mus musculus. An outline of the steps:
(§2)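 Murine L1210 leukemia cells in RPMI-1640 with 10% FBS and 1 mM aminoguanidine. Pellets washed in cold medium containing 1 mM SPD, dissolved in NaOH, scintillation counted. Ki from Lineweaver–Burke plots; Km(SPD) 2.1 μM; mean of ≥3 experiments.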

Data set [8] deals with L1210. As to the kind of experiment: Growth inhibitory activity of compound on L1210 cells after 48 hours. Type of data set: functional, cell-based. The settings on record: Mus musculus, L1210, 48 h. The method in brief: (§3)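 Murine L1210 leukemia cells were kept in log-phase suspension in RPMI-1640 with 10% FBS, 2% HEPES-MOPS, 1 mM aminoguanidine and 1 mM L-glutamine at 37 °C under 5% CO₂. They were dosed at 0.5–1.0 × 10⁵ cells/mL with analogue in sterile water, 0.2 μm filtered. For the 96 h value, cells were reseeded at 48 h. Cells were counted electronically. IC50 is the concentration giving 50% of control growth, net of the inoculum.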

Data set [9] is described as follows: Effect of Chronic compound treatment on polyamine homeostasis in mouse kidney (total[N+]) at total dose of 100 mg/kg. More on the design: dose 100 mg/kg. Type of data set: ADME, organism-based. The settings on record: in vivo. An outline of the steps: (§4)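 Groups of three female CD-1 mice were given 20 mg/kg/day as a single daily ip injection for 5 days (total 100 mg/kg, 215.3 μmol/kg). Mice were sacrificed 24 h after the last dose. Liver and kidney perchloric acid extracts were dansylated and run on HPLC, quantified against calibration curves. [N+] equivalents = 2[diamine] + 3[triamine] + 4[tetraamine], in nequiv/g wet weight, ±SD.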

Data set [10] relates to L1210. Nature of the data set: Ability to competitively inhibit radioligand spermidine transport in L1210 cells. The class given is functional, cell-based, Mus musculus. An outline of the steps: as §2
Data set [11] in a line: Effect of Chronic compound treatment on polyamine homeostasis in mouse kidney (native[N+]) at total dose of 100 mg/kg. The class given is ADME, organism-based. More on the design: dose 100 mg/kg. The settings on record: in vivo. The method in brief: as §4
Data set [12] concerns L1210. Nature of the data set: Growth inhibitory activity of compound on L1210 cells after 96 hours. The class given is functional, cell-based. The settings on record: Mus musculus, L1210, 96 h. An outline of the steps:
as §3

The nature of data set [13]: Effect of Chronic compound treatment on polyamine homeostasis in mouse liver(total[N+]) total dose of 100 mg/kg. The class given is ADME, organism-based. Further details: dose 100 mg/kg. The settings on record: in vivo. An outline of the steps:
as §4

Data set [14] is described as follows: Effect of Chronic compound treatment on polyamine homeostasis in mouse liver (native[N+]) total dose of 100 mg/kg. The class given is ADME, organism-based. The settings on record: in vivo. More on the design: dose 100 mg/kg. The method in brief: as §4

Usually Ki stands for the dissociation constant of the complex between target and ligand, obtained from inhibition or displacement. `CCNCCCNC1CCC(NCCCNCC)CC1` (stereo unspecified): the Ki in [1] amounted to 7.9 µM.

Usually LD50 stands for the dose expected to kill half of the subjects tested. A lower LD50 goes with a more toxic substance. One may read the IC50 as the midpoint of a concentration-inhibition curve. Higher therefore signals a need for much substance. In the case of `CCNCCCCNCCCCNCCCCNCC` [DIETHYLHOMOSPERMINE], the LD50 was 325 mg/kg in data set [2], 1560 mg/kg in data set [3], 5506 mg/kg in data set [4] and 7806 mg/kg in data set [5]. Further, it took 0.05 µM to reach half-maximal inhibition in data set [6] (IC50).

`C(CCNCCC1CCNCC1)CNCCC1CCNCC1` registered a Ki in data set [1] of 18.1 µM.

In [2], `CCNCCCNCCCNCCCNCC` [BIS(ETHYL)NORSPERMINE] returned an LD50 of 325 mg/kg.

Turning to `C(CCNCCCCNC12CC3CC(CC(C3)C1)C2)CNCCCCNC12CC3CC(CC(C3)C1)C2`, the Ki in data set [7] came to 2 µM.

`C(CNC1CCNCC1)CNC1CCNCC1`: the Ki in data set [1] was 60.5 µM.

As for `CCNCCCCNC1CCC(NCCCCNCC)CC1` (stereo unspecified), the affinity in data set [1], expressed as Ki, was 3.5 µM.

On to `CCNCCC(O)CNCCCCNCC(O)CCNCC` (stereo unspecified), for which the LD50 is 325 mg/kg in data set [2]; 5427 mg/kg in data set [9]; 3251 mg/kg in [11]; 6706 mg/kg in data set [13]; 6118 mg/kg in data set [14]. Further, the figures for the IC50 in data set [8] and in data set [12] were 0.6 µM and 0.05 µM, respectively. The compound also had a Ki in data set [10] of 1.8 µM.

`c1cc(CNCCCCNCc2ccncc2)ccn1`: the Ki in data set [1] is > 500 µM.

As to `c1cc(NCCCNc2ccncc2)ccn1`, in [1], the Ki is > 500 µM.
